From ChEMBL document CHEMBL5724801, “EUbOPEN Chemogenomics Library - Multiplex” (2024)
“And” between values parts separate entries of the source, which are not always exact repeats. Equal values may be shown once.

Legend:
[1] = test system: Fibroblast; assay: Multiplex assay against human fibroblast; format: toxicity, cell-based
Method in brief: (§1)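 With compound added, live cells were imaged on a CQ1 microscope at 37°C and 5% CO2; staining with Hoechst33342, BioTracker Green Microtubule Cytoskeleton Dye, MitoTracker Red and Annexin V Alexa Fluor 680 had been done at seeding. The CellPathfinder machine-learning gating scheme split cells into Hoechst high-intensity objects or normal cells, normal cells into healthy, pyknosed or fragmented nuclei, and pyknosed cells into mitotic or apoptotic. The tubulin, mitochondrial-mass and membrane-permeability phenotypes are per cents of healthy-nucleus cells.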

[2] = test system: U2OS; assay: Multiplex assay against U2OS; format: toxicity, cell-based; settings: human; method in brief: as §1
[3] = 24 h, 1 µM, compound concentration 1 uM
[4] = 24 h, 10 µM, compound concentration 10 uM
[5] = 48 h, 1 µM, compound concentration 1 uM
[6] = 48 h, 10 µM, compound concentration 10 uM
[7] = 12 h, 1 µM, compound concentration 1 uM
[8] = 12 h, 10 µM, compound concentration 10 uM

**Q.** `COc1ccccc1N1CCN(C[C@@H](C(=O)NC(C)(C)C)c2ccccc2)CC1.Cl.Cl` was tested. Which “Population Pyknosed Nuclei (%)” value [1, 3] did it give?
**A.** The value was 14% and 19%.

**Q.** And the “Population Tubulin-Different-Phenotype (%)” value [1, 3]?
**A.** Its value is 32% and 50%.

**Q.** What about the “Total Cell Count” value [1, 3] of the same compound?
**A.** Its value is 143 and 151.

**Q.** And the “Population Apoptotic (%)” value [1, 4]?
**A.** The value was 83% and 40%.

**Q.** And the “Population Fragmented Nuclei (%)” value [1, 4]?
**A.** The value was 19% and 39%.

**Q.** And the “Population Healthy Nuclei (%)” value [1, 4]?
**A.** The value was 65% and 41%.

**Q.** What about the “Population Hoechst High Intensity Objects (%)” value [1, 4] of the same compound?
**A.** Its value is 8% and 3%.

**Q.** What about the “Population Membrane Permeable-Phenotype (%)” value [1, 4] of the same compound?
**A.** The value was 0% and 8%.

**Q.** What about the “Population Normal (%)” value [1, 4] of the same compound?
**A.** Its value is 91% and 96%.

**Q.** What about the “Population Pyknosed Nuclei (%)” value [1, 4] of the same compound?
**A.** The value was 14% and 19%.

**Q.** What about the “Population Tubulin-Different-Phenotype (%)” value [1, 4] of the same compound?
**A.** The value was 63% and 76%.

**Q.** And the “Total Cell Count” value [1, 4]?
**A.** Its value is 132 and 116.

**Q.** And the “Population Apoptotic (%)” value [1, 5]?
**A.** Its value is 84% and 60%.

**Q.** What about the “Population Fragmented Nuclei (%)” value [1, 5] of the same compound?
**A.** Its value is 18% and 31%.

**Q.** And the “Population Healthy Nuclei (%)” value [1, 5]?
**A.** The value was 71% and 52%.

**Q.** What about the “Population Hoechst High Intensity Objects (%)” value [1, 5] of the same compound?
**A.** The value was 5%.

**Q.** And the “Population Membrane Permeable-Phenotype (%)” value [1, 5]?
**A.** Its value is 1% and 5%.

**Q.** And the “Population Mitochondria Different-Phenotype (%)” value [1, 5]?
**A.** The value was 12% and 5%.

**Q.** And the “Population Mitotic Cells (%)” value [1, 5]?
**A.** The value was 15% and 40%.

**Q.** And the “Population Normal (%)” value [1, 5]?
**A.** Its value is 94%.

**Q.** And the “Population Pyknosed Nuclei (%)” value [1, 5]?
**A.** Its value is 10% and 15%.

**Q.** What about the “Population Tubulin-Different-Phenotype (%)” value [1, 5] of the same compound?
**A.** The value was 34% and 56%.

**Q.** What about the “Total Cell Count” value [1, 5] of the same compound?
**A.** Its value is 138 and 171.

**Q.** What about the “Population Apoptotic (%)” value [1, 6] of the same compound?
**A.** The value was 84% and 44%.

**Q.** What about the “Population Fragmented Nuclei (%)” value [1, 6] of the same compound?
**A.** The value was 18% and 50%.

**Q.** What about the “Population Healthy Nuclei (%)” value [1, 6] of the same compound?
**A.** The value was 63% and 41%.

**Q.** And the “Population Membrane Permeable-Phenotype (%)” value [1, 6]?
**A.** The value was 0% and 8%.

**Q.** And the “Population Normal (%)” value [1, 6]?
**A.** Its value is 85% and 96%.

**Q.** And the “Population Pyknosed Nuclei (%)” value [1, 6]?
**A.** Its value is 18% and 7%.

**Q.** And the “Population Tubulin-Different-Phenotype (%)” value [1, 6]?
**A.** Its value is 65% and 67%.

**Q.** What about the “Total Cell Count” value [1, 6] of the same compound?
**A.** The value was 122.

**Q.** What about the “Population Apoptotic (%)” value [2, 7] of the same compound?
**A.** The value was 73% and 66%.

**Q.** What about the “Population Fragmented Nuclei (%)” value [2, 7] of the same compound?
**A.** The value was 29% and 14%.

**Q.** What about the “Population Healthy Nuclei (%)” value [2, 7] of the same compound?
**A.** The value was 65% and 80%.

**Q.** What about the “Population Hoechst High Intensity Objects (%)” value [2, 7] of the same compound?
**A.** The value was 2% and 1%.

**Q.** And the “Population Membrane Permeable-Phenotype (%)” value [2, 7]?
**A.** The value was 5% and 7%.

**Q.** What about the “Population Mitochondria Different-Phenotype (%)” value [2, 7] of the same compound?
**A.** The value was 3% and 2%.

**Q.** What about the “Population Mitotic Cells (%)” value [2, 7] of the same compound?
**A.** The value was 26% and 33%.

**Q.** What about the “Population Normal (%)” value [2, 7] of the same compound?
**A.** Its value is 97% and 98%.

**Q.** What about the “Population Pyknosed Nuclei (%)” value [2, 7] of the same compound?
**A.** Its value is 5%.

**Q.** And the “Population Tubulin-Different-Phenotype (%)” value [2, 7]?
**A.** The value was 1% and 3%.

**Q.** What about the “Total Cell Count” value [2, 7] of the same compound?
**A.** The value was 281 and 114.

**Q.** What about the “Population Apoptotic (%)” value [2, 8] of the same compound?
**A.** The value was 46% and 50%.

**Q.** And the “Population Fragmented Nuclei (%)” value [2, 8]?
**A.** The value was 35% and 17%.

**Q.** What about the “Population Healthy Nuclei (%)” value [2, 8] of the same compound?
**A.** The value was 49% and 66%.

**Q.** And the “Population Hoechst High Intensity Objects (%)” value [2, 8]?
**A.** The value was 3% and 0%.

**Q.** What about the “Population Membrane Permeable-Phenotype (%)” value [2, 8] of the same compound?
**A.** The value was 41% and 49%.

**Q.** And the “Population Mitochondria Different-Phenotype (%)” value [2, 8]?
**A.** Its value is 41% and 56%.

**Q.** And the “Population Mitotic Cells (%)” value [2, 8]?
**A.** Its value is 53% and 50%.

**Q.** And the “Population Normal (%)” value [2, 8]?
**A.** Its value is 96% and 99%.

**Q.** And the “Population Pyknosed Nuclei (%)” value [2, 8]?
**A.** The value was 14% and 15%.

**Q.** What about the “Population Tubulin-Different-Phenotype (%)” value [2, 8] of the same compound?
**A.** Its value is 41% and 64%.

**Q.** And the “Total Cell Count” value [2, 8]?
**A.** Its value is 226 and 102.

**Q.** And the “Population Apoptotic (%)” value [2, 3]?
**A.** Its value is 68% and 80%.

**Q.** What about the “Population Fragmented Nuclei (%)” value [2, 3] of the same compound?
**A.** The value was 29% and 16%.

**Q.** And the “Population Healthy Nuclei (%)” value [2, 3]?
**A.** The value was 62% and 75%.

**Q.** What about the “Population Hoechst High Intensity Objects (%)” value [2, 3] of the same compound?
**A.** Its value is 3%.

**Q.** And the “Population Membrane Permeable-Phenotype (%)” value [2, 3]?
**A.** The value was 7% and 5%.

**Q.** What about the “Population Mitochondria Different-Phenotype (%)” value [2, 3] of the same compound?
**A.** The value was 1% and 6%.

**Q.** What about the “Population Mitotic Cells (%)” value [2, 3] of the same compound?
**A.** The value was 32% and 20%.

**Q.** What about the “Population Normal (%)” value [2, 3] of the same compound?
**A.** The value was 96%.

**Q.** And the “Population Pyknosed Nuclei (%)” value [2, 3]?
**A.** Its value is 8%.

**Q.** What about the “Population Tubulin-Different-Phenotype (%)” value [2, 3] of the same compound?
**A.** Its value is 3% and 2%.

**Q.** And the “Total Cell Count” value [2, 3]?
**A.** Its value is 320 and 129.

**Q.** What about the “Population Apoptotic (%)” value [2, 4] of the same compound?
**A.** Its value is 61% and 70%.

**Q.** What about the “Population Fragmented Nuclei (%)” value [2, 4] of the same compound?
**A.** The value was 38% and 20%.

**Q.** And the “Population Healthy Nuclei (%)” value [2, 4]?
**A.** The value was 42% and 63%.

**Q.** And the “Population Hoechst High Intensity Objects (%)” value [2, 4]?
**A.** Its value is 5%.

**Q.** And the “Population Membrane Permeable-Phenotype (%)” value [2, 4]?
**A.** The value was 20% and 39%.

**Q.** And the “Population Mitochondria Different-Phenotype (%)” value [2, 4]?
**A.** Its value is 33% and 61%.

**Q.** What about the “Population Mitotic Cells (%)” value [2, 4] of the same compound?
**A.** The value was 38% and 29%.

**Q.** And the “Population Normal (%)” value [2, 4]?
**A.** Its value is 94%.

**Q.** What about the “Population Pyknosed Nuclei (%)” value [2, 4] of the same compound?
**A.** The value was 18% and 15%.

**Q.** What about the “Population Tubulin-Different-Phenotype (%)” value [2, 4] of the same compound?
**A.** Its value is 25% and 52%.

**Q.** And the “Total Cell Count” value [2, 4]?
**A.** Its value is 235 and 113.

**Q.** What about the “Population Apoptotic (%)” value [2, 5] of the same compound?
**A.** The value was 78% and 83%.

**Q.** What about the “Population Fragmented Nuclei (%)” value [2, 5] of the same compound?
**A.** Its value is 21% and 16%.

**Q.** And the “Population Healthy Nuclei (%)” value [2, 5]?
**A.** Its value is 66% and 72%.

**Q.** What about the “Population Hoechst High Intensity Objects (%)” value [2, 5] of the same compound?
**A.** Its value is 2% and 4%.

**Q.** And the “Population Membrane Permeable-Phenotype (%)” value [2, 5]?
**A.** Its value is 5% and 7%.

**Q.** What about the “Population Mitochondria Different-Phenotype (%)” value [2, 5] of the same compound?
**A.** Its value is 1% and 2%.

**Q.** What about the “Population Mitotic Cells (%)” value [2, 5] of the same compound?
**A.** Its value is 22% and 16%.

**Q.** And the “Population Normal (%)” value [2, 5]?
**A.** Its value is 97% and 95%.

**Q.** What about the “Population Pyknosed Nuclei (%)” value [2, 5] of the same compound?
**A.** Its value is 11%.

**Q.** What about the “Population Tubulin-Different-Phenotype (%)” value [2, 5] of the same compound?
**A.** Its value is 1% and 4%.

**Q.** And the “Total Cell Count” value [2, 5]?
**A.** Its value is 452 and 162.

**Q.** And the “Population Apoptotic (%)” value [2, 6]?
**A.** Its value is 58% and 96%.

**Q.** What about the “Population Fragmented Nuclei (%)” value [2, 6] of the same compound?
**A.** Its value is 33% and 18%.

**Q.** What about the “Population Healthy Nuclei (%)” value [2, 6] of the same compound?
**A.** Its value is 44% and 58%.

**Q.** And the “Population Hoechst High Intensity Objects (%)” value [2, 6]?
**A.** The value was 4% and 8%.

**Q.** What about the “Population Membrane Permeable-Phenotype (%)” value [2, 6] of the same compound?
**A.** Its value is 28% and 43%.

**Q.** And the “Population Mitochondria Different-Phenotype (%)” value [2, 6]?
**A.** Its value is 30% and 29%.

**Q.** What about the “Population Normal (%)” value [2, 6] of the same compound?
**A.** The value was 95% and 91%.

**Q.** And the “Population Pyknosed Nuclei (%)” value [2, 6]?
**A.** Its value is 21% and 22%.

**Q.** What about the “Population Tubulin-Different-Phenotype (%)” value [2, 6] of the same compound?
**A.** Its value is 21% and 35%.

**Q.** What about the “Total Cell Count” value [2, 6] of the same compound?
**A.** Its value is 271 and 121.
